The test system of data set [1] is Human immunodeficiency virus 1. Put plainly: Antiviral activity against HIV1 subtype A isolate 92UG029 infected in human PBMC after 48 to 72 hrs by MTS assay. Type of data set: functional, organism-based. The conditions noted are these: Human immunodeficiency virus 1, isolate 92UG029. In outline: (§1)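 Fresh donor PBMCs, HIV- and HBV-seronegative, were stimulated with 4 μg/ml PHA for 48 to 72 h and kept on 20 U/ml rhIL-2. Cells pooled from at least two donors were seeded at 5 × 10^4 per well and infected at MOI ~0.1. Nine compound concentrations were run in triplicate wells for 7 days.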

Data set [2] has as its system Human immunodeficiency virus 1. Put plainly: Antiviral activity against HIV1 subtype C isolate 92BR025 infected in human PBMC after 48 to 72 hrs by MTS assay. Type of data set: functional, organism-based. The conditions noted are these: Human immunodeficiency virus 1, isolate 92BR025. In short, it runs like this:
as §1

The test system of data set [3] is Human immunodeficiency virus 1. The experiment in a line: Antiviral activity against HIV1 subtype D isolate 92UG024 infected in human PBMC after 48 to 72 hrs by MTS assay. Type of data set: functional, organism-based. The conditions noted are these: Human immunodeficiency virus 1, isolate 92UG024. In short, it runs like this: as §1
(Tetrazolium assays rely on reduction of a dye to a coloured formazan, in cell work by metabolically active cells.)

Data set [4] relates to Human immunodeficiency virus 1. The experiment in a line: Antiviral activity against HIV1 subtype E isolate 93TH073 infected in human PBMC after 48 to 72 hrs by MTS assay. Type of data set: functional, organism-based. Particulars: Human immunodeficiency virus 1, isolate 93TH073. In short, it runs like this:
as §1

The subject of data set [5] is Human immunodeficiency virus 1. Put plainly: Antiviral activity against HIV1 subtype E isolate CMU06 infected in human PBMC after 48 to 72 hrs by MTS assay. Type of data set: functional, organism-based. Particulars: Human immunodeficiency virus 1, isolate CMU06. In short, it runs like this:
as §1

Data set [6] concerns Human immunodeficiency virus 1. Put plainly: Antiviral activity against HIV1 subtype F isolate 93BR020 infected in human PBMC after 48 to 72 hrs by MTS assay. Type of data set: functional, organism-based. The conditions noted are these: Human immunodeficiency virus 1, isolate 93BR020. In outline: as §1
Data set [7] deals with Human immunodeficiency virus 1. Put plainly: Antiviral activity against HIV1 subtype F isolate 93BR029 infected in human PBMC after 48 to 72 hrs by MTS assay. Type of data set: functional, organism-based. Particulars: Human immunodeficiency virus 1, isolate 93BR029. In outline: as §1
The subject of data set [8] is PBMC. The experiment in a line: Cellular uptake in PHA/IL-2-stimulated human PBMC at 1 uM assessed as TFV-monophosphate level after 24 hrs by MS/MS analysis. Type of data set: ADME, cell-based. In outline: (§2)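 PHA-stimulated (4 μg/ml PHA, 48 to 72 h; 20 U/ml rhIL-2) human PBMCs at 2 × 10^6 cells/ml in RPMI 1640 with 15% FBS, given tenofovir or prodrug (final 0.01 to 10 μM) for 24 h at 37°C. Cells washed three times in cold 0.9% NaCl, counted, and 1 × 10^7 cell aliquots pelleted. TFV, TFV-MP and TFV-PP were separated by ion-pairing reverse-phase LC and detected by positive-ion electrospray MS. Output is pmol per 10^6 cells.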

For data set [9], the system named is PBMC. The experiment in a line: Cellular uptake in PHA/IL-2-stimulated human PBMC at 1 uM assessed as TFV-diphosphate level after 24 hrs by MS/MS analysis. Type of data set: ADME, cell-based. In outline:
as §2

The test system of data set [10] is PBMC. The experiment in a line: Cellular uptake in PHA/IL-2-stimulated human PBMC at 10 uM assessed as TFV-monophosphate after 24 hrs by MS/MS analysis. Type of data set: ADME, cell-based. In short, it runs like this: as §2
Data set [11] deals with PBMC. The experiment in a line: Cellular uptake in PHA/IL-2-stimulated human PBMC at 10 uM assessed as TFV-diphosphate after 24 hrs by MS/MS analysis. Type of data set: ADME, cell-based. In outline: as §2
For the next data set, the system named is HeLa. Put plainly: Cytotoxicity against human HeLa cells after 24 hrs by XTT assay. Type of data set: cell-based. In short, it runs like this: (§3)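 Six-concentration growth-inhibition test: 10 to 0.032 μM for the prodrug and TDF, up to 100 μM for TFV, with Triton X-100 run in parallel. Cell lines were split 1:2 the day before and seeded at 5 × 10^3 to 2 × 10^4 cells/well, with adherent lines left overnight. Dendritic cells were derived with GM-CSF/IL-4 for 7 days, then LPS 10 ng/ml for 2 days. Viability was read by XTT.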

Another data set relates to CEM-SS. Put plainly: Cytotoxicity against human CEM-SS cells after 24 hrs by XTT assay. Type of data set: cell-based. In short, it runs like this:
as §3

The nature of data set [12]: Cytotoxicity against human ME180 cells after 24 hrs by XTT assay. Type of data set: cell-based. Particulars: me-180, 24 h. In short, it runs like this: as §3
The subject of data set [13] is Human immunodeficiency virus 1. Put plainly: Antiviral activity against HIV1 group O isolate BCF02 infected in human PBMC after 48 to 72 hrs by MTS assay. Type of data set: functional, organism-based. The conditions noted are these: Human immunodeficiency virus 1, isolate BCF02. In outline:
as §1

The test system of data set [14] is Human immunodeficiency virus 2. Put plainly: Antiviral activity against HIV2 isolate CDC310319 infected in human PBMC after 48 to 72 hrs by MTS assay. Particulars: Human immunodeficiency virus 2, isolate CDC310319. Type of data set: functional, organism-based. In short, it runs like this:
as §1

Data set [15] has as its system Human immunodeficiency virus 2. Put plainly: Antiviral activity against HIV2 isolate CBL-20 infected in human PBMC after 48 to 72 hrs by MTS assay. Type of data set: functional, organism-based. The conditions noted are these: Human immunodeficiency virus 2, isolate CBL-20. In short, it runs like this:
as §1

Data set [16] has as its system Human immunodeficiency virus 2. The experiment in a line: Antiviral activity against HIV2 isolate CDC310342 infected in human PBMC after 48 to 72 hrs by MTS assay. Type of data set: functional, organism-based. The conditions noted are these: Human immunodeficiency virus 2, isolate CDC310342. In outline: as §1
Data set [17] relates to PBMC. Put plainly: Cytotoxicity against human PBMC up to 1000 nM by MTS assay. Type of data set: cell-based.
A short description of data set [18]: Cytotoxicity against human MDM up to 1000 nM by MTS assay. Type of data set: cell-based.
Data set [19] concerns Human immunodeficiency virus 1. The experiment in a line: Antiviral activity against HIV1 NL 4-3 expressing wild type reverse transcriptase infected in human PBMC by ELISA. Particulars: Human immunodeficiency virus 1, NL 4-3. Type of data set: functional, organism-based. In short, it runs like this: as §1
Background: ELISA stands for enzyme-linked immunosorbent assay.

For data set [20], the system named is Human immunodeficiency virus 1. Put plainly: Antiviral activity against HIV1 7324-1 harboring reverse transcriptase 41L/67N/69N/70R/215F/219E mutant gene infected in human PBMC by ELISA. Type of data set: functional, organism-based. Particulars: Human immunodeficiency virus 1, 7324-1. In outline:
(§4)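 Fresh PBMCs pooled from at least two HIV- and HBV-seronegative donors, stimulated with PHA 4 μg/ml for 48–72 h and kept in rhIL-2 20 U/ml. Seeded at 5 × 10^4 cells/well and infected with RT-mutant HIV-1 clones at MOI ~0.1. Nine compound concentrations, triplicate wells, 7-day incubation. EC50 reported as mean ± SD of one to three independent experiments.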

Data set [21] deals with Human immunodeficiency virus 1. The experiment in a line: Antiviral activity against HIV1 7303-3 harboring reverse transcriptase 41L/44D/67N/69D/118I/210W/215Y mutant gene infected in human PBMC by ELISA. Type of data set: functional, organism-based. Particulars: Human immunodeficiency virus 1, 7303-3. In outline:
as §4

The subject of data set [22] is Human immunodeficiency virus 1. The experiment in a line: Antiviral activity against HIV1 1617-1 harboring reverse transcriptase 69K/70G/75I/77L/116Y/151M/184V mutant gene infected in human PBMC by ELISA. Type of data set: functional, organism-based. Particulars: Human immunodeficiency virus 1, 1617-1. In outline: as §4
In data set [23] the test system is Human immunodeficiency virus 1. The experiment in a line: Antiviral activity against HIV1 71361-1 harboring reverse transcriptase 65R mutant gene infected in human PBMC by ELISA. Type of data set: functional, organism-based. Particulars: Human immunodeficiency virus 1, 71361-1. In outline:
as §4

Data set [24] concerns PBMC. The experiment in a line: Cellular uptake in human PBMC at 10 uM assessed as TFV-monophosphate after 24 hrs by MS/MS analysis. Type of data set: ADME, cell-based. In outline: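 Human PBMCs, unstimulated or PHA/IL-2-stimulated, at 2 × 10^6 cells/ml in RPMI 1640 with 15% FBS, exposed 24 h at 37°C to final 0.01, 0.1, 1.0 or 10 μM of the prodrug, or 1.0 or 10 μM tenofovir. After cold saline washes the cells were counted and 1 × 10^7-cell pellets made. TFV, TFV-MP and TFV-PP were measured by ion-pairing LC with positive-ion electrospray MS as pmol/10^6 cells.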

Data set [25] concerns Human immunodeficiency virus 1. Put plainly: Antiviral activity against HIV1 subtype G isolate JV1083 infected in human PBMC after 48 to 72 hrs by MTS assay. Particulars: Human immunodeficiency virus 1, isolate JV1083.

A word on the EC50: it is the concentration giving half of the maximal effect. Low values mean greater potency, high ones weaker potency. With `CCCCCCCCCCCCCCCCOCCCOP(=O)(O)CO[C@H](C)Cn1cnc2c(N)ncnc21` [TENOFOVIR EXALIDEX], the 50% effective concentration (EC50) in data set [1] was determined as 3.3 nM; in data set [2], 2.8 nM; in [3], 2.1 nM; in data set [4], 2.3 nM; in data set [5], 2.3 nM; in data set [6] it was 2.7 nM. For the same compound, the EC50 was 2.7 nM in [7]; 5 nM in data set [13]; 3.5 nM in data set [14]; 3.5 nM in data set [15]; 3.5 nM in [16]; 1.5 nM in [19]. Moreover, the EC50 in data set [20] came out at 3.8 nM; in data set [21], 19 nM; in [22] it was 5 nM; in [23] it was 13 nM; in [25] it was 2.2 nM. For the same compound, the Drug uptake in the data set on PBMC [8] came to 0.3 pmol/10^6 cells; in the data set on PBMC [9], 1.7 pmol/10^6 cells; in the data set on PBMC [10], 0.9 pmol/10^6 cells; in the data set with PBMC [11], 5.5 pmol/10^6 cells; in the data set with PBMC [24], 0.12 pmol/10^6 cells. Besides, the Activity entry (in the data set on HeLa; in the data set with CEM-SS; in data set [12]; in the data set with PBMC [17]; in [18]) was “Non-toxic” throughout.
Regarding `C[C@H](Cn1cnc2c(N)ncnc21)OCP(=O)(O)O` [TENOFOVIR ANHYDROUS], the Drug uptake result in the data set with PBMC [8] (BLD = below limit of detection) was “BLD”; in the data set with PBMC [9] it was 0.05 pmol/10^6 cells; in the data set with PBMC [10] (BLD = below limit of detection), “BLD”; in the data set with PBMC [11], 0.22 pmol/10^6 cells; with PBMC [24], 0.05 pmol/10^6 cells. The Activity entry (in the data set with HeLa; in the data set on CEM-SS; in data set [12]) was “Non-toxic” in each case. For the same compound, the half-maximal effective concentration (EC50) in data set [19] was 300 nM; in [20] it was 6500 nM; in data set [21] it was > 8500 nM; in data set [22] it was > 6500 nM; in [23], > 8000 nM.
For the compound `Cc1cn([C@H]2C[C@H](N=[N+]=[N-])[C@@H](CO)O2)c(=O)[nH]c1=O` [ZIDOVUDINE], the half-maximal effective concentration (EC50) came out at 14 nM in [1]; 4.9 nM in data set [2]; 6.3 nM in data set [3]; 5.5 nM in data set [4]; 5.5 nM in data set [5]; 9.6 nM in data set [6]. Besides, the EC50 in [7] worked out at 9.6 nM; in data set [13] it was 1.7 nM; in data set [14], 9.3 nM; in data set [15], 9.3 nM; in data set [16] it was 9.3 nM; in data set [19] it was 0.53 nM. Moreover, the half-maximal effective concentration (EC50) in data set [20] is 330 nM; in data set [21], 3000 nM; in data set [22] it was > 340 nM; in data set [23] it was 2.7 nM; in [25], 4.7 nM. The Activity entry (in the data set with PBMC [17]; in [18]) was “Non-toxic” in each case.
